Experimental data as given in PubChem BioAssay AID1515 (The Scripps Research Institute Molecular Screening Center, 2009).
Hit rate of the full screen: of about 220,000 compounds, about 440 (0.2%) were called active.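 How the source made its calls: active means inhibition above the campaign mean of all tested compounds plus 3 SD (cut at about 14% in these data); inactive means the rest.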 The entries come from a sample that favours actives as a whole.

Each molecule was assayed against Serine hydrolase RBBP9 (Homo sapiens) (UniProt O75884) (assay: blockers of RBBP9 serine hydrolase labeling – biochemical, fluorescence polarization, FP-Rh probe, HTS, primary screen (AID 1515;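 further: plate controls were DMSO wells with RBBP9 for no effect and wells lacking RBBP9 protein for full effect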)). Conditions: recombinant RBBP9, FP-Rh probe fluorescence polarization; at 7.94 µM; active compounds read high.
Chain of Serine hydrolase RBBP9 (Homo sapiens) (O75884 whole entry, looked up): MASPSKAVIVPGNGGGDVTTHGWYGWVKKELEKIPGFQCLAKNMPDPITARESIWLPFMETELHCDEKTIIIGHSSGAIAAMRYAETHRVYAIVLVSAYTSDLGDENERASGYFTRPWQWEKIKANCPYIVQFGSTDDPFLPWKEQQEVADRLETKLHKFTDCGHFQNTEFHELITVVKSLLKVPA
In short: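 system = RBBP9 protein | input = RBBP9 at 2.5 µM in dispensed solution, before mixing | measured by = fluorescence polarization (mP), excitation 525 nm, emission 598 nm | incubation = enzyme-compound preincubation 30 min, then probe labeling 45 min, 25 °C | buffer or medium = Tris-NaCl-Pluronic buffer, pH 8.0 | compound = single dose 7.94 µM | also added = FP-Rh probe, 375 nM dispensing solution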

Structure (SMILES) | inhibition
COCCN(Cc1nc(-c2ccc(C(F)(F)F)cc2)no1)C(C)C | 15% (active)
Cc1cccc(C)c1Nc1c(-c2ccccc2O)nc2ncccn12 | 4.64% (inactive)
COc1ccc(OC)c(NC(=S)N2CCc3ccccc3C2)c1 | 1.81% (inactive)
COc1ccc(CCC(=O)OCC(=O)Nc2ccc(C)c(S(=O)(=O)N(C)C)c2)cc1 | -1.71% (inactive)
CCN1C(=O)/C(=C\N2CCOCC2)SC1=S | -5.07% (inactive)
COc1ccccc1NC(=O)C1=C(C)NC(=O)NC1c1ccc(C)s1 (configuration not stated) | -5.66% (inactive)
COc1cc(/C=C2/C(=O)ON=C2C)ccc1OCc1ccccc1F | -7% (inactive)
COc1ccccc1N1CCN(CC(=O)NCCc2ccc(S(N)(=O)=O)cc2)CC1 | 0.48% (inactive)
Cc1cc([N+](=O)[O-])nn1CC(=O)Nc1ccc(Cc2ccncc2)cc1 | -7.35% (inactive)
Cc1ccccc1C(=O)Nc1ccc(N2CCCCCC2)cc1 | -6.04% (inactive)
CC(C)NC(=O)C(=O)NCCCOC(C)C | -0.43% (inactive)
N#Cc1c(NC(=O)C2CC(Cl)=CCC2C(=O)O)sc2c1CCCCC2 (configuration not stated) | -6.51% (inactive)
O=C(CCC1CCCN(Cc2ccc(O)c(Cl)c2)C1)NCc1ccccc1F (configuration not stated) | -3.09% (inactive)
O=C1/C(=C\c2cccnc2)CN(Cc2ccccc2)C/C1=C\c1cccnc1 | -6.31% (inactive)
CC(C)c1ccc2c(c1)c(SC(C)(C)C)c(CC(C)(C)C(=O)O)n2Cc1ccc(Cl)cc1 | 5.23% (inactive)
Cc1ccc2nc(SCc3cn4c(C)cc(C)nc4n3)[nH]c2c1 | -9.49% (inactive)
CCC(=O)Nc1ccc(C(=O)Nc2cccc(OC)c2)cc1 | -4.79% (inactive)
O=C(NCCCn1ccnc1)C(=O)NCC1OCCN1S(=O)(=O)c1cc(F)ccc1F (configuration not stated) | -2.12% (inactive)
CC[n+]1c(C)n(-c2ccccc2)c2ccc(NC(C)=O)cc21 | -7.36% (inactive)
COc1cccc(-n2nc(C(=O)N3CCN(Cc4ccccc4)CC3)c3ccccc3c2=O)c1 | -0.83% (inactive)
COCCn1nnnc1C(c1cc2ccc(OC)cc2[nH]c1=O)N1CCc2ccccc2C1 (configuration not stated) | 5.71% (inactive)
COCCOC(=O)C1=C(C)Nc2nc(C)nn2C1c1ccccc1 (configuration not stated) | 0.85% (inactive)
COc1cc2c3c(c1)/C(=C1/SC(=S)NC1=O)C(=O)N3C(C)(C)C=C2C | -0.69% (inactive)

Structure (SMILES) | inhibition
Cc1cccc(C)c1NC(=O)C1CCCN1C(=O)OC(C)(C)C (configuration not stated) | -5.32% (inactive)
COc1cc(/C=N/NC(=O)c2ccccc2)ccc1OS(=O)(=O)c1ccccc1 | -11.2% (inactive)
COc1ccc(C(=O)CSc2nnc(-c3ccco3)o2)cc1 | -6.2% (inactive)
COC(=O)c1cccc(NS(C)(=O)=O)c1 | 2.15% (inactive)
C[N+](C)(C)CCOP(=O)([O-])OC[C@H](O)CO | 0.46% (inactive)
COc1cc2c(cc1OC)CC1(CCCCC1)N=C2 | -7.64% (inactive)
Oc1ccc(N=Cc2sc3ccccc3c2Cl)cc1 | 15.9% (active)
O=C(c1ccc(F)cc1)N1CCC(n2nnc3ccccc32)CC1 | 1.82% (inactive)
CC1CCC(NS(=O)(=O)c2ccc3c(c2)n(C)c(=O)c(=O)n3C)CC1 (configuration not stated) | -2.22% (inactive)
Cn1c(CSCC(=O)Nc2ccccc2)nnc1SCc1ccccc1 | 1.33% (inactive)
CCN(CC)C(=O)Oc1ccc(OC(=O)N(CC)CC)cc1 | 3.51% (inactive)
Oc1ccc(N=Cc2c(O)ccc3ccccc23)cc1 | 5.11% (inactive)
O=C(NCC1CCN(Cc2ccccc2Cl)CC1)Nc1cccc(Cl)c1 | -3.66% (inactive)
Cc1ccc(C)c(Cn2cnc3c(oc4ccccc43)c2=O)c1 | -1.77% (inactive)
Cc1ccc(Sc2ccncc2S(N)(=O)=O)cc1 | -3.25% (inactive)
CCOC(=O)c1sc(=NC(=O)/C=C/c2cccs2)n(C)c1C | -10.7% (inactive)
CC(C)(C)C1CCC(C(=O)Nc2cccnc2)CC1 (configuration not stated) | -3.33% (inactive)
Cc1ccnc(-n2sc3ccccc3c2=O)n1 | 43.2% (active)
Oc1c(C(c2cccs2)N2CCN(c3ccc(F)cc3)CC2)sc2ncnn12 (configuration not stated) | -6.82% (inactive)
COc1ccc(-n2nnnc2SCc2nc(N)nc(N3CCOCC3)n2)cc1 | 14.8% (active)
Cc1ccnc(SCC(N)=O)n1 | -18.6% (inactive)
O=c1c2ccccc2nc2n1C(CSCc1cccc(C(F)(F)F)c1)CS2 (configuration not stated) | -8.83% (inactive)
Cc1ccc(-c2nc(C)sc2CC(=O)O)cc1 | -5.14% (inactive)

Structure (SMILES) | inhibition
CC(C)(C)C(=O)NC(NC(=S)Nc1ccc(S(N)(=O)=O)cc1)C(Cl)(Cl)Cl (configuration not stated) | -7.24% (inactive)
COc1ccc(NC(C)=O)cc1NC(=O)CN1CCN(C2c3ccccc3-c3ccccc32)CC1 | -0.61% (inactive)
Cc1cc(F)ccc1S(=O)(=O)N1CCCOC1CNC(=O)C(=O)NCCC1=CCCCC1 (configuration not stated) | 44.9% (active)
COC(=O)c1cc(NC2c3ccccc3C(=O)N2c2ccc(Cl)cn2)cc(C(=O)OC)c1 (configuration not stated) | 2.1% (inactive)
O=C(COc1ccc(Cl)cc1)N1CCN(c2cccc(C(F)(F)F)c2)CC1 | -0.45% (inactive)
Cc1ccc(C(C(=O)NC2CCCC2)N(Cc2ccco2)C(=O)CCC(=O)Nc2ccccn2)cc1 (configuration not stated) | -4.24% (inactive)
CCOc1ccc2[nH]c(=O)c(C(c3nnnn3CCOC)N3CCOCC3)cc2c1 (configuration not stated) | 15.5% (active)
Cn1sc(=O)c2cc(S(=O)(=O)NC3CC3)ccc21 | 33.3% (active)
COc1cccc(N(Cc2nnc3n2CCCCC3)C(=O)Nc2ccccc2F)c1 | -3.77% (inactive)
Cc1ccnc(Nc2nc3ccccc3s2)n1 | -1.41% (inactive)
CC(C)c1ccc(NC(=S)NNc2ccc(Cl)c(C(=O)O)c2)cc1 | -0.79% (inactive)
Cc1ccc(S(=O)(=O)N(C)C)cc1NC(=O)c1n[nH]c(=O)c2ccccc12 | 1.59% (inactive)
COc1cc(/C=N/NC(=O)Nc2ccccc2)ccc1OCCOc1ccccc1C | 65.1% (active)
CN1CCNC(=O)C1CC(=O)N1CC=C(c2ccc(F)cc2)CC1 (configuration not stated) | 1.72% (inactive)
CCNC(=S)N1CCC(c2nc3cc(C)c(C)cc3[nH]2)CC1 | -6.72% (inactive)
COc1cc(OC)cc(-c2nc(=S)n3ccsc3n2)c1 | 0.8% (inactive)
CC(=O)NC1=NN(C(C)=O)C(C)(CCS(=O)(=O)c2ccc(Cl)c(Cl)c2)S1 (configuration not stated) | -8.22% (inactive)
Cc1ccc(CN2CCN(Cc3ccccc3-c3ccco3)CC2CCO)o1 (configuration not stated) | -3.63% (inactive)
CCOC(=O)c1ccc(N=C2SC(C(=O)NC)CC(=O)N2CCc2ccccc2)cc1 (configuration not stated) | -5.9% (inactive)
Cc1cc([N+](=O)[O-])nn1CCCC(=O)Nc1cccnc1Cl | -5.84% (inactive)
Cc1ccc(C(=O)COC(=O)CCN2C(=O)C3C4CC(C(Br)C4Br)C3C2=O)cc1 (configuration not stated) | -2.32% (inactive)
CCOC(=O)C1=C(N)N2C(=O)C(C)SC2=C(C(=O)OCC)C1c1cc(OC)c(OC)c(OC)c1 (configuration not stated) | 4.66% (inactive)
Cc1ccc(C)c(S(=O)(=O)N2CCN(CC(=O)Nc3ccc([N+](=O)[O-])cc3)CC2)c1 | -5.91% (inactive)

Structure (SMILES) | inhibition
CC(=O)Nc1ccc(NC(=S)NC(=O)c2ccc([N+](=O)[O-])c(C)c2)cc1 | 6.76% (inactive)
O=C(Nc1nc(-c2cccnc2)cs1)c1ccccc1F | -5.59% (inactive)
COc1ccc2c(c1)C(C)=CC(C)(C)N2C(=O)CNCc1ccc2c(c1)OCO2 | 0.21% (inactive)
COc1ccc(-n2nnnc2SCC(=O)NCc2cccs2)cc1 | -4.68% (inactive)
CC(C)C(=O)Nc1ccc(C(=O)NNC(=O)c2cccs2)cc1 | 3.67% (inactive)
Cc1cc(C(=O)OCC(=O)Nc2nnc(C(C)C)s2)c2ccccc2n1 | -5.01% (inactive)
O=c1nc(N/N=C/c2ccco2)cn[nH]1 | -3.99% (inactive)
Cc1nc(SCC(=O)N2CC(=O)Nc3ccccc32)c2c(C)c(C)sc2n1 | -7.82% (inactive)
O=[N+]([O-])c1c(NCCO)cc(Sc2nc3ccccc3s2)c2nonc12 | 16.6% (active)
CC1(C)CC2CC(C)(CN2c2ncnc3ccc(Br)cc23)C1 (configuration not stated) | -2.76% (inactive)
O=C1CN(C(=O)CN2C(=O)NC3(CCCCC3)C2=O)c2ccccc2N1 | -4.87% (inactive)
Cc1ccc(OCC(=O)N2CCN(C(=O)c3cccnc3)CC2)cc1 | -7.21% (inactive)
COc1ccc2c(c1)C(C)=CC(C)(C)N2C(=O)Nc1ccccc1 | 14.3% (active)
CCS(=O)(=O)c1ccc(O)c(NC(=O)COc2ccc(Cl)cc2)c1 | -5.54% (inactive)
C#CCOCCOCCOCCNc1nc(N2CCN(C(=O)[C@H](C(C)C)n3cc(CCO)nn3)CC2)nc(N2CCN(C(=O)[C@H](C(C)C)n3cc(CCO)nn3)CC2)n1 | -3.79% (inactive)
Nc1nnc(SCC(=O)OCc2ccc(Cl)c(Cl)c2)s1 | -1.35% (inactive)
Cc1ccc2cc(CCNC(=O)c3c(-c4ccccc4Cl)noc3C)c(=O)[nH]c2c1 | -1.48% (inactive)
COc1ccc(C2NC(=S)NC3=C2CCc2ccccc23)cc1OC (configuration not stated) | -1.09% (inactive)
COc1ccc(/C=N/NC(=O)c2ccccc2)cc1OS(=O)(=O)c1ccccc1 | -7.38% (inactive)
COc1cccc(NCCC(=O)c2cccc([N+](=O)[O-])c2)c1 | -8.98% (inactive)
O=C(NCc1ccccn1)c1ccc2nc(-c3ccco3)c(-c3ccco3)nc2c1 | -0.69% (inactive)
Cc1ccccc1NS(=O)(=O)CCCCC(Cl)(Cl)Cl | 2.33% (inactive)
CCC(=O)N1CCCc2ccccc21 | 16.1% (active)
